# Screening results: PubChem, several laboratories
# PHOSPHO1 inh: PHOSPHO1 (human) inhibition; AID 1565; Q8TCT1; inhibition, % at 13.3 µM; 1.1% of 290,000 active; recombinant PHOSPHO1, absorbance phosphatase assay; in the data active = inhibition above about 60%
# Target sequence (Q8TCT1 whole entry, looked up): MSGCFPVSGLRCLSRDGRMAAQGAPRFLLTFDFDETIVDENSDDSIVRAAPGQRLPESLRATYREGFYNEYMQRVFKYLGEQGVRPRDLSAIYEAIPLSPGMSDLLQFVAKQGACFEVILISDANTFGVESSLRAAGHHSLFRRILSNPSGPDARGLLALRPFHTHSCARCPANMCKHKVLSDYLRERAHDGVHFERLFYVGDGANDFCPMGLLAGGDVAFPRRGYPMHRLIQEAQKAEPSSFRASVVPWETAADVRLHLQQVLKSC
# MrgX1 allo act: allosterically activates human MrgX1 receptor signaling. MrgX1-HEK293, Fluo-4 calcium flux, FDSS; hits give high values. B-score at 10 µM. 0.63% of 310,000 active;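 active = plate-corrected calcium response at least 3 library SD above typical, normal starting fluorescence, not activating the receptor alone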;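 note: compound read alongside a low EC10 to EC30 dose of BAM8-22 agonist; peak minus trough fluorescence over baseline measured at the second addition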
# Target sequence (Q96LB2 whole entry, looked up): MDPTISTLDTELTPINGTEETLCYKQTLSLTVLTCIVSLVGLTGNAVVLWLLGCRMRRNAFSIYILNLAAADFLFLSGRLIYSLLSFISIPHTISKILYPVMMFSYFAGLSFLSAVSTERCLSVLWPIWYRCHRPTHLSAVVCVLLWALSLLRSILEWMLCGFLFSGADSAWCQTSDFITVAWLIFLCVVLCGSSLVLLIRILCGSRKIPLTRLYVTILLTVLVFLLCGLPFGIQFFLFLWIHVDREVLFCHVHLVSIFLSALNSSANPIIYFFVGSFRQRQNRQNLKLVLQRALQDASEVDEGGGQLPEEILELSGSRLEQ
# MrgX1 antag: blocks BAM8-22 activation of human MrgX1 receptor. AID 588676. 1.3% of 310,000 active. B-score at 10 µM. MRGX1-HEK293 calcium flux, Fluo-4, BAM8-22 antagonism; hits give low values. Q96LB2;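 active = calcium-response B-score plate-corrected more than 3 library SD below zero, starting fluorescence within 5 deviations, no agonist response on first addition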;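 note: peak minus trough fluorescence over baseline after final BAM8-22 challenge near maximal dose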
# MrgX1 ag: activates human MrgX1 receptor signaling. Q96LB2. MrgX1-HEK293 cells, Fluo-4 calcium fluorescence, agonist mode; hits give high values. B-score at 10 µM. 0.44% of 310,000 active;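 active = calcium response B-score plate-corrected fluorescence ratio at least 3 library SD, with starting fluorescence B-score inside 5 SD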
#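 Assay system: stable human MrgX1 HEK293 cell line. Quantity: 15,000 cells per well. Schedule: cells plated overnight, dye loaded 0.5 h 37 °C, 0.5 h room temperature. Detection: Fluo-4 NW calcium-flux fluorescence, kinetic read. Read-out basis: peak-minus-minimum fluorescence over baseline, converted to B scores. Control set: positive and negative control wells on each plate.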
# RGS4 inh: inhibitors of human RGS4; P49798; HEK293 M3R/RGS4 inducible, Fluo-4 calcium flux; hits give high values; triggered by carbachol at its EC20; B-score at 10 µM; 0.45% of 310,000 active;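 active = B-score, a plate-corrected calcium signal, over three deviations above library mean, with baseline fluorescence within five deviations of library mean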;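 note: RGS4 expression induced by doxycycline in cells with stable M3 receptor; B-score is computed from the integrated fluorescence ratio over baseline after carbachol; higher B-score means a larger calcium signal and so more RGS4 inhibition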
# RGS4 act: RGS4 potentiation or activation; 0.92% of 310,000 active; HEK293 M3R/inducible RGS4, carbachol calcium flux Fluo4; hits give low values; B-score at 10 µM; AID 463111;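 active = B-score of the integrated calcium signal more than 4 SD below the library mean, with starting fluorescence not abnormally high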;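 note: negative B-score means reduced calcium response which marks RGS4 activation or potentiation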
#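 Detection: kinetic calcium fluorescence imaging with Fluo4-AM dye, 2 µM / Material: HEK293 cells with stable M3R and inducible RGS4 / Schedule: recording 10 s baseline at 1 Hz, 100 s post-agonist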
# RGS4 act valid: confirmation of RGS4 activators. shares compounds with RGS4 act. inhibition, % at 10 µM. 89% of 1,100 active. AID 602282. HEK293 M3R/RGS4 inducible, carbachol calcium flux Fluo4;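 active = inhibition above 3 SD of the buffer control wells, cut at about 41% in these data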;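 note: signal is the integrated peak-minus-minimum Fluo4 fluorescence over baseline ratio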
# M3R Ca counter: RGS4 activator counter-screen hit in non-induced cells; shares compounds with RGS4 act; HEK293 M3R non-induced RGS4, Fluo4 calcium flux; after carbachol challenge at its EC90; inhibition, % at 10 µM; 82% of 1,100 active; AID 602283;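 active = inhibition exceeding 3 SD of buffer-only control wells, cut at about 26% in these data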;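 note: percent drop in integrated peak-minus-baseline over baseline Fluo4 ratio after carbachol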
# Numbers stand for hits; – = inactive; · = not tested or not shown. A selection: hits, their analogues and other compounds. The true share with any hit is near 4.5%.
SMILES,PHOSPHO1 inh,MrgX1 allo act,MrgX1 antag,MrgX1 ag,RGS4 inh,RGS4 act,others
C=C(C=O)C[C@@H]1C[C@H](O)C2OC3C[C@]4(C)OC5/C=C\CC6OC7C(CC=CCC6OC5CCCC4OC3CC2O1)OC1CC2OC3CC(=O)OC3C[C@@H](C)C[C@@]2(C)OC1C[C@@H]7C (stereo partly specified),–,·,·,·,–,-9.7,
O=c1c2ccccc2nc(-c2ccccc2)n1-c1ccccc1,–,–,–,–,–,–,
CC(Cc1ccccc1Sc1ccc(O)cc1)N(C)C (stereo unspecified),–,–,–,–,–,-9.2,RGS4 act valid=95;M3R Ca counter=94
CNCC(O)c1cc(OCc2ccccc2)c(OCc2ccccc2)cc1F (stereo unspecified),·,–,–,–,–,–,
CN1C(=O)/C(=C/c2ccc(N3CCCCCC3)o2)C(=O)NC1=S,–,–,–,32,–,–,
CCCCc1nc2ccccc2c(=O)n1-c1ccc(O)cc1,–,–,–,–,–,–,
C[C@]12CCC3[C@@H](CCC4=CC(=O)CC[C@@]43C=O)C1CCC2=O (stereo partly specified),–,–,–,–,–,–,
CN1CC=C(/C=C/c2ccc(-c3ccccc3)cc2)CC1,–,–,–,–,–,-8.7,RGS4 act valid=66;M3R Ca counter=31
c1ccc2cc(C3N4CCCN34)ccc2c1 (stereo unspecified),–,–,–,–,–,–,
Cc1cc(OCC(=O)O)c2c3c(c(=O)oc2c1)CCCC3,–,–,–,–,–,–,
CC(=O)Nc1nnc(CCN(CCc2nnc(NC(C)=O)s2)[N+](=O)[O-])s1,–,–,–,–,–,–,
CCOC(=O)C1(CCc2ccccc2)CCN(Cc2cccc3cnccc23)CC1,–,–,–,–,–,-11,RGS4 act valid=89;M3R Ca counter=59
COc1cccc(C(=O)C2CCCN(C3CCOCC3)C2)c1 (stereo unspecified),–,–,–,–,–,–,
CN(C)CCSC1c2ccccc2CSc2ccccc21 (stereo unspecified),·,–,–,–,–,-9.1,
CN(C)c1ccc2c(c1)N=C(c1ccco1)OP2(=S)N1CCOCC1 (stereo unspecified),90,–,–,–,–,–,
CCCN(CC1CC1)CC(O)c1ccccc1 (stereo unspecified),·,–,–,–,–,–,
COc1ccc(C(=O)C2CCCN(C3CSCCSC3)C2)c(C)c1 (stereo unspecified),–,–,–,–,–,-8.8,RGS4 act valid=86;M3R Ca counter=44
CN1C(=O)/C(=C\c2ccc(N3CCCCC3)o2)C(=O)NC1=S,–,–,–,29,–,–,
NC(N)=N/N=C/c1ccc(N(c2ccccc2)c2ccccc2)cc1,–,–,–,–,–,-8.3,
O=c1c2ccccc2nc(CNCc2ccco2)n1-c1ccc(F)cc1,–,–,–,–,–,–,
CCOC(=O)C1=C(N)OC2=C(C(=O)CCC2)C12C(=O)N(C)c1ccccc12 (stereo unspecified),–,–,–,–,–,–,
COc1ccc(/C=N\N=C(N)N)cc1,–,–,–,–,–,–,
CN1CCN(c2ccc(S(C)(=O)=O)cc2[N+](=O)[O-])CC1,–,–,–,–,–,–,
O=C(O)CC1OCC=C2CN3CCC45C6=CC(=O)C(=O)C([N+](=O)[O-])=C6NC4C1C2CC35 (stereo unspecified),–,–,–,–,–,–,
CC(Cc1ccccc1Sc1ccccc1)N(C)C (stereo unspecified),–,–,–,–,–,-9.3,
SMILES,PHOSPHO1 inh,MrgX1 allo act,MrgX1 antag,MrgX1 ag,RGS4 inh,RGS4 act,others
COC(=O)c1ccc(COc2cc(C)cc3oc(=O)c4c(c23)CCCC4)o1,–,–,–,–,–,-11,RGS4 act valid=79;M3R Ca counter=46
COc1ccc(OC)c(N2Cc3ccccc3C2=N)c1,–,–,–,–,–,–,
CN1CCN(c2ccc([N+](=O)[O-])c3no[n+]([O-])c23)CC1,–,–,–,–,–,-8.2,
COc1cc(/C=C/c2nc3ccccc3c(=O)n2-c2ccc(O)cc2)ccc1O,–,–,–,–,–,-8.2,
O=C1Nc2cc(C(=O)N3CCC4(CC3)OCCO4)ccc2NC1CSCc1cccc(F)c1 (stereo unspecified),–,–,–,42,–,–,
CC(=O)N1CCC(N2CCCC(C(=O)c3cccc(Cl)c3)C2)CC1 (stereo unspecified),–,–,–,–,–,-10,RGS4 act valid=80;M3R Ca counter=84
COc1ccc(OC)c(CN2CCCC(C(=O)c3sccc3C)C2)c1 (stereo unspecified),–,–,–,–,–,–,
CC[N+]12CCC(CC1)C(=C(c1ccccc1)c1ccccc1)C2,–,–,–,–,–,-10,
C[N+]12CCC(CC1)C(=C(c1ccccc1)c1ccccc1)C2,–,–,–,–,–,-8.8,
CSc1ccc(C(=O)C2CCCN(Cc3cccnc3)C2)cc1 (stereo unspecified),–,–,–,–,–,-8.5,RGS4 act valid=68;M3R Ca counter=26
CCOP(=O)(OCC)C(Cc1ccccc1)NC(C)=O (stereo unspecified),–,–,–,–,–,–,
O=[N+]([O-])c1cc(O)c(O)c([N+](=O)[O-])c1,·,–,-5.4,–,·,·,
O=c1c2ccccc2[se]n1-c1ccccc1,89,–,–,40,–,–,
COc1ccc(C(=O)C2CCCN(Cc3ccc(C)s3)C2)c(OC)c1 (stereo unspecified),–,–,–,–,–,–,
COc1ccc(C(=O)C2CCCN(CCO)C2)c(C)c1 (stereo unspecified),–,–,–,–,–,–,
CC(N)Cc1ccccc1Sc1ccc(O)cc1 (stereo unspecified),–,–,–,–,–,–,
CC(=O)O[C@]1(C)C(=O)OC/C2=C/CN(C)CCC(OC(=O)[C@@](O)(C(C)O)C[C@H]1C)C2=O (stereo partly specified),–,–,–,–,–,–,
CCOP(=S)(NN(Cc1ccccc1)C(=O)c1ccccc1)OCC,–,–,–,–,–,-14,RGS4 act valid=–;M3R Ca counter=–
CCN(CC)CCCOC(=O)C(OC)(c1ccccc1)c1ccccc1,–,–,–,–,–,-11,RGS4 act valid=91;M3R Ca counter=86
CCCOP(=O)(OCCC)C(NC(=O)c1ccccc1)=C(Cl)Cl,–,–,–,–,–,–,
Cc1ccccc1-n1c(-c2ccc([N+](=O)[O-])cc2)nc2ccccc2c1=O,–,–,–,–,–,-10,
CN1CCN(Cc2ccccc2Sc2ccccc2)CC1,–,–,–,–,–,-8.2,
C[C@H]1CC[C@H]2NCCN[C@H]2C1,–,–,–,–,–,–,
